Laboratory results from ChEMBL document CHEMBL1158168, “Condensed bridgehead nitrogen heterocyclic system: synthesis and pharmacological activities of 1,2,4-triazolo-[3,4-b]-1,3,4-thiadiazole derivatives of ibuprofen and biphenyl-4-yloxy acetic acid” (Eur J Med Chem, 2008).
Values after ≈ are worked out from the molar mass of the structure shown. Active and inactive are the calls of the source. The rule behind the calls is not given here.

Columns and labels:
Rattus norvegicus [1] = assay: Antiinflammatory activity in Wistar albino rat assessed as inhibition of carrageenan-induced paw edema administered at equimolar oral dose relative to 70 mg/kg ibuprofen measured 4 hrs after carrageenan challenge; type: functional
Summary of the method: (§1)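 Wistar rats of either sex (180-200 g), six per group, dosed orally in a 0.5% CMC vehicle. One hour later, 0.1 mL of […] in 0.9% NaCl was injected sub-plantar into the right hind paw. Paw volume was read by plethysmometer before and 4 h after carrageenan, and percent inhibition was calculated.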

Staphylococcus aureus = assay: Antibacterial activity against Staphylococcus aureus ATCC 19433 by cup plate method; type: functional
Summary of the method: (§2)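 Cup-plate diffusion on nutrient agar, with compounds dissolved in DMF. Compounds were tested at 200, 100, 50 and 25; those inhibiting at 25 were also tested at 12.5 and 6.25. MIC is the lowest concentration preventing visible growth on the plate.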

Escherichia coli = assay: Antibacterial activity against sEscherichia coli ATCC 25922 by cup plate method; type: functional; summary of the method: as §2
Candida albicans = assay: Antimicrobial activity against Candida albicans ATCC 2091 by cup plate method; type: functional
Summary of the method: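 Candida albicans grown on Sabouraud dextrose medium and tested by cup-plate diffusion, with compounds dissolved in DMF. Compounds were tested at 200, 100, 50 and 25; those inhibiting at 25 were also tested at 12.5 and 6.25. MIC is the lowest concentration preventing visible growth.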

Rattus norvegicus [2] = assay: Gastrointestinal toxicity in rat assessed as gastric mucosal damage severity index administered at equimolar oral dose relative to 210 mg/kg ibuprofen; type: organism-based, Gastric mucosa; parameters: dose 210 mg/kg, route oral; conditions: in vivo
Summary of the method: (§3)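 Rats, six per group, were fasted 24 h with water allowed, then dosed orally in a 0.5% CMC vehicle. They were fed normally for 17 h and then sacrificed. Stomachs were opened along the greater curvature and mucosal lesions scored under a magnifier (0.5 redness to 3.0 for more than 5 ulcers). Severity index is the mean group score minus the control mean.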

Rattus norvegicus [3] = assay: Inhibition of lipid peroxidation in rat assessed as malondialdehyde level per 100 mg of tissue administered at equimolar oral dose relative to 210 mg/kg ibuprofen; type: functional
Summary of the method: (§4)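 Gastric mucosa was scraped from the stomachs after ulcer scoring. 100 mg was homogenized in ice-cold 1.15% KCl and reacted with SDS, acetate buffer (pH 3.5) and 0.8% TBA at 95 °C for 60 min. The product was extracted into n-butanol/pyridine (15:1) and absorbance read at 532 nm. MDA was calculated using ε 1.56 × 10⁵ M⁻¹cm⁻¹ and expressed per 100 mg tissue.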

Rattus norvegicus [4] = assay: Antiinflammatory activity in Wistar albino rat assessed as inhibition of carrageenan-induced paw edema at 10 mg/kg, po measured 4 hrs after carrageenan challenge; type: functional
Summary of the method: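 Wistar albino rats of either sex, 180-200 g, groups of six; oral dosing, vehicle 0.5% CMC. 0.1 mL of 0.1% carrageenan in sterile 0.9% NaCl injected subplantar into the right hind paw 1 h after dosing. Paw volume measured by plethysmometer before and 4 h after carrageenan; percent inhibition calculated.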

Rattus norvegicus [5] = assay: Gastrointestinal toxicity in rat assessed as gastric mucosal damage severity index at 30 mg/kg, po; type: organism-based, Gastric mucosa; parameters: dose 30 mg/kg, route oral; conditions: in vivo
Summary of the method: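 Rats, groups of six, food but not water withheld 24 h; oral dosing in 0.5% CMC. Normal diet for 17 h, then sacrificed. Stomach opened along the greater curvature and inspected under a magnifying glass. Scored 0.5 redness to 3.0 (>5 ulcers); severity index is the group mean score minus the control mean.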

Rattus norvegicus [6] = assay: Inhibition of lipid peroxidation in rat assessed as malondialdehyde level per 100 mg of tissue at 30 mg/kg, po; type: functional
Summary of the method: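 Gastric mucosa scraped from stomachs after ulcerogenicity testing; 100 mg homogenized in 1.15% ice-cold KCl. TBA method with SDS and acetate buffer pH 3.5, heated at 95 °C for 60 min. Extracted into n-butanol/pyridine 15:1, absorbance read at 532 nm. Expressed as nmol MDA/100 mg tissue using ε 1.56 × 10⁵ cm⁻¹ M⁻¹.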

Mus musculus [7] = assay: Analgesic activity in Swiss albino mouse assessed as effect on reaction time for tail withdrawal administered at 10 mg/kg, po after 4 hrs by tail immersion method; type: functional
Summary of the method: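 Swiss albino mice of either sex, 25-30 g, groups of six; oral dosing as suspension in 0.5% w/v CMC in water. Tail immersion: lower 5 cm of tail dipped in water held at 55 ± 0.5 °C. Reaction time taken before and 4 h after dosing.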

Rattus norvegicus [8] = assay: Antiinflammatory activity in Wistar albino rat assessed as inhibition of carrageenan-induced paw edema administered at equimolar oral dose relative to 10 mg/kg fluribiprofen measured 4 hrs after carrageenan challenge; type: functional; summary of the method: as §1
Rattus norvegicus [9] = assay: Gastrointestinal toxicity in rat assessed as gastric mucosal damage severity index administered at equimolar oral dose relative to 30 mg/kg fluribiprofen; type: organism-based, Gastric mucosa; parameters: dose 30 mg/kg, route oral; conditions: in vivo; summary of the method: as §3
Rattus norvegicus [10] = assay: Hepatotoxicity in po dosed Wistar albino rat assessed as serum glutamate oxaloacetate transaminase activity after 7 days; type: toxicity, organism-based; conditions: in vivo, 168 h
Rattus norvegicus [11] = assay: Hepatotoxicity in po dosed Wistar albino rat assessed as serum glutamate pyruvate transaminase activity after 7 days; type: toxicity, organism-based; conditions: in vivo, 168 h
Rattus norvegicus [12] = assay: Hepatotoxicity in po dosed Wistar albino rat assessed as alkaline phosphatase activity after 7 days; type: toxicity, organism-based; conditions: in vivo, 168 h
Rattus norvegicus [13] = assay: Hepatotoxicity in po dosed Wistar albino rat assessed as total protein content after 7 days; type: toxicity, organism-based; conditions: in vivo, 168 h
Rattus norvegicus [14] = assay: Hepatotoxicity in po dosed Wistar albino rat assessed as total albumin content after 7 days; type: toxicity, organism-based; conditions: in vivo, 168 h
Rattus norvegicus [15] = assay: Hepatotoxicity in po dosed Wistar albino rat assessed as hepatocyte necrosis after 7 days; type: toxicity, organism-based; conditions: hepatocytes, 168 h
Mus musculus [16] = assay: Analgesic activity in Swiss albino mouse assessed as effect on reaction time for tail withdrawal administered at 70 mg/kg, po after 4 hrs by tail immersion method; type: functional
Summary of the method: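 Swiss albino mice of either sex (25-30 g), six per group. Compounds were given orally as a suspension in 0.5% w/v CMC in water. Tail-withdrawal reaction time was measured before dosing and 4 h after, by immersing the lower 5 cm of the tail in water held at 55 ± 0.5 °C.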

Rattus norvegicus [17] = assay: Gastrointestinal toxicity in rat assessed as gastric mucosal damage severity index at 210 mg/kg, po; type: organism-based, Gastric mucosa; parameters: dose 210 mg/kg, route oral; conditions: in vivo; summary of the method: as §3
Rattus norvegicus [18] = assay: Inhibition of lipid peroxidation in rat assessed as malondialdehyde level per 100 mg of tissue at 210 mg/kg, po; type: functional; summary of the method: as §4

Row | Structure (SMILES) | inhibition in vivo (Rattus norvegicus [1]) [%] | MIC (Staphylococcus aureus) [µg/mL] | MIC (Escherichia coli) [µg/mL] | MIC (Candida albicans) [µg/mL] | inhibition in vivo (Rattus norvegicus [8]) [%] | other results
1 | CCCCNc1nn2c(C(C)c3ccc(CC(C)C)cc3)nnc2s1 (stereo unspecified) | 80.3 | 200 (≈ 559 µM) | 100 (≈ 280 µM) | 50 (≈ 140 µM) |  | UI (Rattus norvegicus [2]): 1; Activity (Rattus norvegicus [3]): 5.78 nmol
2 | CC(C(=O)O)c1ccc(-c2ccccc2)c(F)c1 (stereo unspecified) [FLURBIPROFEN] |  |  |  |  |  | inhibition in vivo at 10 mg/kg (Rattus norvegicus [4]): 80.3%; UI (Rattus norvegicus [5]): 1.666; Activity (Rattus norvegicus [6]): 7.51 nmol; inhibition in vivo at 10 mg/kg (Mus musculus [7]): 69.5%
3 | CC(C)Cc1ccc(C(C)c2nnc3sc(Nc4ccc(F)cc4)nn23)cc1 (stereo unspecified) | 28 | 200 (≈ 506 µM) | 200 (≈ 506 µM) | 200 (≈ 506 µM) |  | 
4 | Nc1ccc(-c2nn3c(COc4ccc(-c5ccccc5)cc4)nnc3s2)cc1 |  | 50 (≈ 125 µM) | 200 (≈ 501 µM) | 200 (≈ 501 µM) | 76.5 | UI (Rattus norvegicus [9]): 0.417
5 | CC(=O)N1CCN(c2ccc(OCC3COC(Cn4ccnc4)(c4ccc(Cl)cc4Cl)O3)cc2)CC1 (stereo unspecified) [KETOCONAZOLE] |  |  |  | 6.25 (≈ 11.8 µM) |  | 
6 | CC(C)Cc1ccc(C(C)c2nnc3sc(Cc4ccccc4Nc4c(Cl)cccc4Cl)nn23)cc1 (stereo unspecified) | 18.2 | 50 (≈ 93.2 µM) | 200 (≈ 373 µM) | 200 (≈ 373 µM) |  | 
7 | Clc1ccc(-c2nn3c(COc4ccc(-c5ccccc5)cc4)nnc3s2)cc1 |  | 100 (≈ 239 µM) | 25 (≈ 59.7 µM) | 50 (≈ 119 µM) | 78.8 | UI (Rattus norvegicus [9]): 0.833
8 | CC(C)Cc1ccc(C(C)c2nnc3sc(-c4ccccc4N)nn23)cc1 (stereo unspecified) | 57.6 | 200 (≈ 530 µM) | 100 (≈ 265 µM) | 12.5 (≈ 33.1 µM) |  | 
9 | CCCCNc1nn2c(COc3ccc(-c4ccccc4)cc3)nnc2s1 |  |  | 100 (≈ 264 µM) | 25 (≈ 65.9 µM) | 65.9 | Activity (Staphylococcus aureus): inactive
10 | c1ccc(Nc2nn3c(COc4ccc(-c5ccccc5)cc4)nnc3s2)cc1 |  |  | 25 (≈ 62.6 µM) | 200 (≈ 501 µM) |  | Activity (Staphylococcus aureus): inactive
11 | CC(C)Cc1ccc(C(C)c2nnc3sc(Nc4ccccc4)nn23)cc1 (stereo unspecified) | 68.2 | 100 (≈ 265 µM) | 25 (≈ 66.2 µM) |  |  | Activity (Candida albicans): inactive; UI (Rattus norvegicus [2]): 0.667; Activity (Rattus norvegicus [3]): 5.12 nmol
12 | Nc1ccccc1-c1nn2c(COc3ccc(-c4ccccc4)cc3)nnc2s1 |  | 25 (≈ 62.6 µM) | 50 (≈ 125 µM) | 25 (≈ 62.6 µM) | 47.7 | 
13 | CC1COc2c(N3CCN(C)CC3)c(F)cc3c(=O)c(C(=O)O)cn1c23 (stereo unspecified) [OFLOXACIN] |  | 6.25 (≈ 17.3 µM) | 6.25 (≈ 17.3 µM) |  |  | 
14 | Fc1ccc(Nc2nn3c(COc4ccc(-c5ccccc5)cc4)nnc3s2)cc1 |  |  | 25 (≈ 59.9 µM) |  | 78.2 | Activity (Staphylococcus aureus): inactive; Activity (Candida albicans): inactive; UI (Rattus norvegicus [9]): 0.666; Activity (Rattus norvegicus [10]): 137 U/ml; Activity (Rattus norvegicus [11]): 26.5 U/ml; Activity (Rattus norvegicus [12]): 17.07 U/ml; Activity (Rattus norvegicus [13]): 0.9 g/dL; Activity (Rattus norvegicus [14]): 0.71 g/dL; Activity (Rattus norvegicus [15]): Non-toxic
15 | Clc1ccc(OCc2nn3c(COc4ccc(-c5ccccc5)cc4)nnc3s2)c(Cl)c1 |  | 25 (≈ 51.7 µM) | 50 (≈ 103 µM) | 50 (≈ 103 µM) | 50.8 | 
16 | CC(C)Cc1ccc(C(C)c2nnc3sc(-c4ccc(Cl)cc4Cl)nn23)cc1 (stereo unspecified) | 80.3 | 200 (≈ 464 µM) | 200 (≈ 464 µM) | 200 (≈ 464 µM) |  | UI (Rattus norvegicus [2]): 0.333; Activity (Rattus norvegicus [3]): 5.04 nmol; Activity (Rattus norvegicus [10]): 147.5 U/ml; Activity (Rattus norvegicus [11]): 28.17 U/ml; Activity (Rattus norvegicus [12]): 15.18 U/ml; Activity (Rattus norvegicus [13]): 1.89 g/dL; Activity (Rattus norvegicus [14]): 1.8 g/dL; Activity (Rattus norvegicus [15]): Non-toxic
17 | CC(C)Cc1ccc(C(C)C(=O)O)cc1 (stereo unspecified) [IBUPROFEN] |  |  |  |  |  | inhibition in vivo at 70 mg/kg (Mus musculus [16]): 74.1%; UI (Rattus norvegicus [17]): 2; Activity (Rattus norvegicus [18]): 7.79 nmol
18 | Cc1ccc(Nc2nn3c(C(C)c4ccc(CC(C)C)cc4)nnc3s2)c(C)c1 (stereo unspecified) | 53 | 200 (≈ 493 µM) | 50 (≈ 123 µM) | 200 (≈ 493 µM) |  | 
19 | Clc1ccc(-c2nn3c(COc4ccc(-c5ccccc5)cc4)nnc3s2)c(Cl)c1 |  | 25 (≈ 55.1 µM) | 50 (≈ 110 µM) |  |  | 
20 | Cc1ccc(Nc2nn3c(COc4ccc(-c5ccccc5)cc4)nnc3s2)c(C)c1 |  |  | 50 (≈ 117 µM) | 100 (≈ 234 µM) | 39.4 | Activity (Staphylococcus aureus): inactive
21 | CC(C)Cc1ccc(C(C)c2nnc3sc(-c4ccc(N)cc4)nn23)cc1 (stereo unspecified) | 78.8 | 200 (≈ 530 µM) | 12.5 (≈ 33.1 µM) | 200 (≈ 530 µM) |  | UI (Rattus norvegicus [2]): 0.75; Activity (Rattus norvegicus [3]): 5.65 nmol
22 | CC(C)Cc1ccc(C(C)c2nnc3sc(COc4ccc(Cl)cc4Cl)nn23)cc1 (stereo unspecified) | 38.6 | 200 (≈ 433 µM) | 25 (≈ 54.2 µM) | 100 (≈ 217 µM) |  | 
23 | c1ccc(-c2ccc(OCc3nnc4sc(-c5ccccc5)nn34)cc2)cc1 |  | 25 (≈ 65 µM) | 25 (≈ 65 µM) |  | 65.1 | Activity (Candida albicans): inactive
